In general, Cmax refers to the peak of the concentration-time curve.

Activity calls are given as the source filed them. The calls are words filed in the database; no cut-off is given here.

Series [1] in a line: Metabolic stability in human liver S9 fraction assessed as half life at 2.5 uM measured upto 120 mins in presence of NADPH by LC-MS analysis. Particulars: s9, 2 h, 2.5 µM. The series is classed as ADME, subcellular. Put shortly:
(§1)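 2.5 μM compound at 37 °C in 50 mM potassium phosphate pH 7.4 with 3 mM MgCl2, 1 mM EDTA and an NADPH regenerating system. […] Sampled at 0–120 min in 20-min steps, acetonitrile quench, LC-MS of parent. T1/2 from one-phase exponential decay fit.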

A short description of series [2]: Drug metabolism in human serum assessed as psilocin formation at 2.5 uM after 120 mins by LC-MS analysis. The series is classed as ADME, cell-free. The settings on record: 2 h. The method, boiled down: (§2)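 2.5 μM compound in 50 mM potassium phosphate pH 7.4 with 3 mM MgCl2, 1 mM EDTA and an NADPH regenerating system. Incubated at 37 °C with human liver or intestinal S9 or microsomes (400 μg/mL protein) or 10% human AB serum. Acetonitrile quench, then LC-MS; psilocin concentration read at 120 min.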

Series [3] in a line: Metabolic stability in human intestine S9 fraction assessed as half life at 2.5 uM measured upto 120 mins in presence of NADPH by LC-MS analysis. Particulars: s9, 2 h. The series is classed as ADME, subcellular. Put shortly:
as §1

A short description of series [4]: Drug metabolism in po dosed C57BL/6 mouse assessed as psilocin formation measured upto 24 hrs by LC-MS analysis. The series is classed as ADME, organism-based. The settings on record: in vivo, dose 1-10 mg/kg.
Series [5] is described as follows: Drug metabolism in human liver microsomes assessed as psilocin formation at 2.5 uM after 120 mins by LC-MS analysis. The series is classed as ADME, Microsome. The settings on record: 2 h. Put shortly:
as §2
(Liver microsomes are a subcellular fraction often used to study metabolism.)

Series [6] can be described thus: Drug metabolism in C57BL/6 mouse assessed as psilocin formation at 10 mg/kg, po measured at 24 hrs by LC-MS analysis. The series is classed as ADME, organism-based. Particulars: in vivo.
A short description of series [7]: Drug metabolism in human intestine S9 fraction assessed as psilocin formation at 2.5 uM after 120 mins by LC-MS analysis. The series is classed as ADME, subcellular. Particulars: s9, 2 h. Put shortly:
as §2

The nature of series [8]: Drug metabolism in C57BL/6 mouse assessed as psilocin formation at 1 mg/kg, iv measured upto 24 hrs by LC-MS analysis. The series is classed as ADME, organism-based. The settings on record: in vivo.
Series [9] is described as follows: Metabolic stability in human liver microsomes assessed as half life at 2.5 uM measured upto 120 mins in presence of NADPH by LC-MS analysis. The series is classed as ADME, Microsome. The settings on record: microsomes, 2 h, 2.5 µM. Put shortly: as §1
Series [10] is described as follows: Metabolic stability in human intestine microsomes assessed as half life at 2.5 uM measured upto 120 mins in presence of NADPH by LC-MS analysis. The series is classed as ADME, Microsome. The settings on record: 2 h. Put shortly: as §1
A short description of series [11]: Drug metabolism in human intestine microsomes assessed as psilocin formation at 2.5 uM after 120 mins by LC-MS analysis. The series is classed as ADME, Microsome. The settings on record: 2 h. Put shortly: as §2
Series [12] is described as follows: Metabolic stability in human serum assessed as half life at 2.5 uM measured upto 120 mins in presence of NADPH by LC-MS analysis. The series is classed as ADME, cell-free. Particulars: 2 h. Put shortly: as §1
Series [13] has as its system Mus musculus. Briefly: Psychedelic activity in mouse assessed as head-twitch response at 1 mg/kg, po measured after 15 to 30 mins. Particulars: time 15-30 min. The series is classed as functional, organism-based. The method, boiled down: (§3)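 C57BL/6 mice, singly housed for 2 days, with 30-min predose chamber acclimation. Single oral 1 mg/kg dose from 100 mM DMSO stock diluted in 0.9% saline; vehicle 1% DMSO in saline. Video-recorded after dosing; head twitches scored blind per 15-min interval (reference time course) or for the 15–30 min window. n = 2–4; one-way ANOVA.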

Series [14] in a line: Drug metabolism in human liver S9 fraction assessed as psilocin formation at 2.5 uM after 120 mins by LC-MS analysis. The series is classed as ADME, subcellular. Particulars: s9, 2 h. The method, boiled down: as §2
Series [15] is described as follows: Drug metabolism in C57BL/6 mouse assessed as psilocin formation at 10 mg/kg, po measured after 8 hrs by LC-MS analysis. The series is classed as ADME, organism-based. Particulars: in vivo.
For series [16], the system named is Mus musculus. Briefly: Anxiolytic activity in mouse assessed as reduction in MCSP induced marble-burying behavior by measuring decrease in number of buried marbles at 1 mg/kg, po measured upto 7 days. The series is classed as functional, organism-based. Particulars: time <= 7.0 day. Put shortly:
(§4)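 Mixed-sex C57BL/6 mice, singly housed. Stress group: 7-day mild chronic stress paradigm with corticosterone 25 μg/mL in 1% ethanol drinking water plus daily 30-min restraint over the last 5 days; controls unstressed. Single oral dose in saline with 1% DMSO at 2.5 μL/g, given 24 h after stress. 10 marbles on 5 cm bedding; % buried over 20 min on days 1 and 7. Ordinary one-way ANOVA; n = 6–11.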

Series [17] is described as follows: Anxiolytic activity in non-stressed mouse assessed as reduction in marble-burying behavior by measuring decrease in number of buried marbles at 1 mg/kg, po measured upto 7 days. The series is classed as toxicity, organism-based. Particulars: in vivo, 168 h, time < 7 day. The method, boiled down:
as §4

A short description of series [18]: Drug metabolism in C57BL/6 mouse assessed as psilocin AUC(0 to last) at 10 mg/kg, po measured upto 24 hrs by LC-MS analysis. The series is classed as ADME, organism-based. The arrangement: dose 10 mg/kg, time < 24 hrs, route po. The settings on record: in vivo.
Series [19] is described as follows: Drug metabolism in C57BL/6 mouse assessed as psilocin Cmax at 3 mg/kg, po measured upto 24 hrs by LC-MS analysis. The series is classed as ADME, organism-based. The arrangement: dose 3 mg/kg, time < 24 hrs, route po. Particulars: in vivo.
The nature of series [20]: Drug metabolism in C57BL/6 mouse assessed as psilocin Cmax at 10 mg/kg, po measured upto 24 hrs by LC-MS analysis. The arrangement: time < 24 hrs, dose 10 mg/kg, route po. The series is classed as ADME, organism-based. The settings on record: in vivo.
Series [21] concerns Mus musculus. Briefly: Psychedelic activity in mouse assessed as head-twitch response at 1 mg/kg, po measured upto 90 mins. The series is classed as functional, organism-based. The method, boiled down: as §3
Series [22] is described as follows: Drug metabolism in C57BL/6 mouse assessed as psilocin AUC(0 to last) at 3 mg/kg, po measured upto 24 hrs by LC-MS analysis. The arrangement: time < 24 hrs, dose 3 mg/kg, route po. The settings on record: in vivo. The series is classed as ADME, organism-based.

Consider `CN(C)CCc1c[nH]c2cccc(OC(=O)OCC3CC3)c12`, for which the t1/2 stood at 9 min in [1]; 5.45 h in [3]; 4 min in series [9]; 4.52 h in series [10]; 3 min in series [12]. The Drug metabolism in [2] is 0.361 µM; in [4], “Dose-Dependent Effect”; in series [5], 1.929 µM; in series [6], “Metabolite_Detected”; in series [7], 0.224 µM; in series [8], “Metabolite_Detected”. Besides, the Drug metabolism in series [11] was 0.157 µM; in [14], 1.177 µM. Further, the outcome in the series on Mus musculus [13] was inactive.

Take `CN(C)CCc1c[nH]c2cccc(OP(=O)(O)O)c12` [PSILOCYBIN]: the Drug metabolism result in series [15] was “Metabolite_Notdetected”; in series [2], 0 µM; in [4], “Dose-Dependent Effect”; in [5], 0 µM; in [7], 0.621 µM; in series [11] it was 0.172 µM. Besides, the Drug metabolism in series [14] was 0 µM. Also, the result in the series with Mus musculus [16] and in the series on Mus musculus [21] was Active. The Activity result in series [17] is listed as “Non-Toxic”. Also, the figures for the AUClast in series [18] and in [22] were 0.3973 µg·h/mL and 0.0844 µg·h/mL, respectively. In addition, the Cmax worked out at 0.0529 µg/mL in [19] and 0.243 µg/mL in series [20]. The t1/2 in [10] worked out at 3.25 h.

Values taken from ChEMBL document CHEMBL5335796, “Novel Psilocin Prodrugs with Altered Pharmacological Properties as Candidate Therapies for Treatment-Resistant Anxiety Disorders” (J Med Chem, 2024).
